In ChEMBL document CHEMBL1142109, “Arzanol, an anti-inflammatory and anti-HIV-1 phloroglucinol alpha-Pyrone from Helichrysum italicum ssp. microphyllum” (J Nat Prod, 2007) one finds Activity and IC50 data, which are given here for 7 molecules.

For assay [1], the species on record is Homo sapiens. In words: (§1) Inhibition of TNFalpha activated NF-kappaB dependent transactivation of HIV-1 LTR Luc in 5.1 cells. It counts as cell-based. The method, boiled down:
(§2)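 A T cell line stably carrying HIV-1 LTR-driven luciferase was preincubated with increasing concentrations for 30 min, then stimulated with TNFα (2 ng/mL) for 6 h. Cells were lysed in Tris-phosphate buffer pH 7.8 with Triton X-100. Luciferase was read and normalized to Bradford protein (RLU/µg) after subtracting lysis-buffer background. Results are fold induction over untreated cells, with at least three repeats.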

In assay [2] the test system is Monocyte. Description: Inhibition of IL6 production in LPS-stimulated human primary monocytes by ELISA. In kind it is functional. The method, boiled down: (§3)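 Primary monocytes from healthy donors were seeded at (1-2) × 10^6 cells/well at 37 °C/5% CO2. Nonadherent cells were removed and the medium replaced with RPMI-1640 plus 1% human serum. Cells were preincubated with increasing compound concentrations for 30 min, then stimulated with LPS (10 ng/mL) for 24 h. Supernatants were cleared at 10000g for 10 min. Cytokines were measured by ELISA and PGE2 by EIA.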
A general note: An ELISA detects its analyte on a solid surface through an enzyme-linked reagent.

A short description of assay [3]: as §1. It counts as cell-based. To be noted: Homo sapiens. Put shortly:
as §2

The test system of assay [4] is Monocyte. Description: Inhibition of IL1-beta production in LPS-stimulated human primary monocytes by ELISA. In kind it is functional. Put shortly: as §3
Assay [5] concerns Human immunodeficiency virus 1. Description: Inhibition of VSV-pseudotyped HIV1 replication in Jurkat T cells. In kind it is functional, organism-based. The method, boiled down:
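Jurkat T cells (10^6/mL) pretreated 30 min with increasing concentrations before infection with VSV-pseudotyped pNL4-3.Luc.R-E- virus (Env-, Vpr-; stock made in 293T cells), 200 ng HIV-1 gag p24 per culture. After 24 h the cells were washed twice in PBS and luciferase activity in the lysates was read as % of infected untreated cells. Mean ± SD of three independent experiments.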

The test system of assay [6] is Monocyte. Description: Inhibition of PGE2 production in LPS-stimulated human primary monocytes by ELISA. In kind it is functional. Put shortly:
as §3

Assay [7] relates to Monocyte. In words: Inhibition of IL8 production in LPS-stimulated human primary monocytes by ELISA. In kind it is functional.
Assay [8] relates to Monocyte. Description: Inhibition of TNFalpha production in LPS-stimulated human primary monocytes by ELISA. It counts as functional. Put shortly:
as §3

The source made the active and inactive calls. The calls are words filed in the database; no cut-off is given here.

As for `C=C(CO)[C@@H]1Cc2cc(C(C)=O)ccc2O1`, the result in assay [1] was inactive.
On to `C=C(CO)[C@H]1Oc2ccc(C(C)=O)cc2[C@H]1OC(C)=O`, for which the result in assay [1] was inactive.
On the same count and under the same terms, in the case of `C=C(COC(C)=O)[C@@H]1Cc2cc(C(C)=O)ccc2O1` it was “inactive”.
In the case of `C=C(COC(C)=O)[C@H]1Oc2ccc(C(C)=O)cc2[C@H]1OC(C)=O`, the result in assay [1] was inactive.
For `CCC(C)C(=O)C(C)c1oc(=O)c(C)c(O)c1C` (stereo not drawn), the outcome in assay [1] was inactive.
`CCc1oc(=O)c(Cc2c(O)c(CC=C(C)C)c(O)c(C(C)=O)c2O)c(O)c1C` [ARZANOL]: the IC50 (commonly the midpoint of a concentration-inhibition curve) in assay [2] is 13.3 µM; in assay [3], 5 µM; in assay [4] it was 5.6 µM; in assay [6], 18.7 µM; in assay [7] it was 21.8 µM; in assay [8], 9.2 µM. In addition, the Activity entry in assay [5] is “Dose-dependent effect”.
For `CCc1oc(=O)c(Cc2c(O)c(C)c(CC)oc2=O)c(O)c1C` [HELIPYRONE], the IC50 in assay [3] came out at 8.7 µM.
